According to ChEMBL document CHEMBL1149790, “Synthesis of some novel thiourea derivatives obtained from 5-[(4-aminophenoxy)methyl]-4-alkyl/aryl-2,4-dihydro-3H-1,2,4-triazole-3-thiones and evaluation as antiviral/anti-HIV and anti-tuberculosis agents” (Eur J Med Chem, 2008):
In brackets after ≈: the same amount, converted by molar mass. Activity calls are given as the source filed them. The calls are words filed in the database; no cut-off is given here.

Experiments:
Vero = assay: Cytotoxicity against african green monkey Vero cells; assay type: cell-based; details: chlorocebus sabaeus
Summary of the method: (§1)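 Uninfected cell cultures exposed to test compounds alongside antiviral assays; minimum cytotoxic concentration (MCC) = concentration causing a microscopically detectable alteration of cell morphology.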

Coxsackievirus B4 [1] = assay: Antiviral activity against Coxsackie virus B4 in african green monkey Vero cells assessed as reduction of virus-induced cytopathogenicity; assay type: functional; details: Enterovirus B
Summary of the method: (§2)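 Confluent cell monolayers (E6SM, HEL, HeLa or Vero, per line) inoculated with 100 CCID50 virus; 1 h adsorption, residual virus removed, then incubated with compound at 400, 200, 100 … µg/ml. Cytopathicity scored once complete in untreated virus controls; MIC = concentration inhibiting virus-induced cytopathicity.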

[2] = system: Respiratory syncytial virus; assay: Antiviral activity against respiratory syncytial virus in human HeLa cells assessed as inhibition of virus-induced cytopathogenicity; assay type: functional; summary of the method: as §2
[3] = system: Vesicular stomatitis virus; assay: Antiviral activity against vesicular stomatitis virus in human HeLa cells assessed as inhibition of virus-induced cytopathogenicity; assay type: functional; summary of the method: as §2
[4] = Cytotoxicity against human MT4 cells by MTT assay; assay type: cell-based
Summary of the method: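 Mock-infected MT-4 cells (6 × 10⁵ cells/ml) with serial five-fold compound dilutions in triplicate; MTT reduction read at 540 and 690 nm after 5 days, median OD of three wells; CC50 = concentration reducing OD540 of mock-infected control by 50%.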

Human alphaherpesvirus 1 [5] = assay: Antiviral activity against thymidine kinase deficient and acyclovir resistant HSV1 KOS in human HEL cells assessed as reduction of virus-induced cytopathogenicity; assay type: functional; details: Human alphaherpesvirus 1, KOS; summary of the method: as §2
Sindbis virus = assay: Antiviral activity against Sindbis virus in african green monkey Vero cells assessed as reduction of virus-induced cytopathogenicity; assay type: functional; summary of the method: as §2
[6] = system: Vesicular stomatitis virus; assay: Antiviral activity against in Vesicular stomatitis virus in human HEL cells assessed as reduction of virus-induced cytopathogenicity; assay type: functional; summary of the method: as §2
Human alphaherpesvirus 3 [7] = assay: Antiviral activity against TK- VZV 07/1 infected HEL cells assessed as reduction in virus plaque formation; assay type: functional, organism-based; details: Human alphaherpesvirus 3, 07/1, HEL
[8] = Cytotoxicity against human HEL cells assessed as reduction of cell growth; assay type: cell-based
Summary of the method: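 HEL cells; CC50 = compound concentration reducing cell growth by 50%.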

Human alphaherpesvirus 1 [9] = assay: Antiviral activity against HSV1 KOS in human E6SM cells assessed as reduction of virus-induced cytopathogenicity; assay type: functional; details: Human alphaherpesvirus 1, KOS; summary of the method: as §2
[10] = Cytotoxicity against human HeLa cells; assay type: cell-based; summary of the method: as §1
Human alphaherpesvirus 2 [11] = assay: Antiviral activity against HSV2 G in human E6SM cells assessed as reduction of virus-induced cytopathogenicity; assay type: functional; details: Human alphaherpesvirus 2, G; summary of the method: as §2
Human alphaherpesvirus 1 [12] = assay: Antiviral activity against thymidine kinase deficient and acyclovir resistant HSV1 KOS in human E6SM cells assessed as reduction of virus-induced cytopathogenicity; assay type: functional; details: Human alphaherpesvirus 1, KOS; summary of the method: as §2
Human betaherpesvirus 5 [13] = assay: Antiviral activity against human cytomegalovirus AD169 infected HEL cells assessed as reduction in virus plaque formation; assay type: functional, organism-based; details: Human betaherpesvirus 5, AD169, HEL
[14] = Cytotoxicity against human E6SM cells; assay type: cell-based; details: E6SM cells; summary of the method: as §1
Coxsackievirus B4 [15] = assay: Antiviral activity against Coxsackie virus B4 in human HeLa cells assessed as inhibition of virus-induced cytopathogenicity; assay type: functional; details: Enterovirus B; summary of the method: as §2
Human respirovirus 3 = assay: Antiviral activity against Parainfluenza 3 virus in african green monkey Vero cells assessed as reduction of virus-induced cytopathogenicity; assay type: functional; summary of the method: as §2
[16] = system: Human immunodeficiency virus 1; assay: Antiviral activity against HIV1 3B in human MT4 cells assessed as protection against virus-induced cytopathogenicity by MTT assay; assay type: functional, organism-based; set-up: Activity: concentration or dose not given beside the values; details: for IC50: Human immunodeficiency virus 1, 3B, MT4
Summary of the method: (§3)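 MT-4 cells at 6 × 10⁵ cells/ml infected with HIV-1 IIIB or HIV-2 ROD at 100–300 CCID50; compounds in serial five-fold dilutions, triplicate mock- and virus-infected wells. MTT viability read at 540 and 690 nm after 5 days, median OD of three wells; EC50 = 50% protection from viral cytopathic effect.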

Human alphaherpesvirus 1 [17] = assay: Antiviral activity against HSV1 KOS in human HEL cells assessed as reduction of virus-induced cytopathogenicity; assay type: functional; details: Human alphaherpesvirus 1, KOS; summary of the method: as §2
[18] = system: Human immunodeficiency virus 2; assay: Antiviral activity against HIV2 ROD in human MT4 cells assessed as protection against virus-induced cytopathogenicity by MTT assay; assay type: functional, organism-based; set-up: Activity: concentration or dose not given beside the values; details: for IC50: Human immunodeficiency virus 2, ROD, MT4; summary of the method: as §3
[19] = system: Mycobacterium tuberculosis; assay: Antitubercular activity against Mycobacterium tuberculosis H37Rv at 6.25 ug/ml by MABA assay; assay type: functional
[20] = system: Mammalian orthoreovirus 1; assay: Antiviral activity against Reo virus 1 in african green monkey Vero cells assessed as reduction of virus-induced cytopathogenicity; assay type: functional; summary of the method: as §2
[21] = Cytotoxicity against human HEL cells assessed as alteration of cell morphology; assay type: cell-based; summary of the method: as §1
[22] = system: Vesicular stomatitis virus; assay: Antiviral activity against in Vesicular stomatitis virus in human E6SM cells assessed as reduction of virus-induced cytopathogenicity; assay type: functional; summary of the method: as §2
Human alphaherpesvirus 3 [23] = assay: Antiviral activity against TK+ VZV OKA infected HEL cells assessed as reduction in virus plaque formation; assay type: functional, organism-based; details: Human alphaherpesvirus 3, OKA
Human alphaherpesvirus 2 [24] = assay: Antiviral activity against HSV2 G in human HEL cells assessed as reduction of virus-induced cytopathogenicity; assay type: functional; details: Human alphaherpesvirus 2, G; summary of the method: as §2
Punta Toro virus = assay: Antiviral activity against Punta Toro virus in african green monkey Vero cells assessed as reduction of virus-induced cytopathogenicity; assay type: functional; summary of the method: as §2
Human betaherpesvirus 5 [25] = assay: Antiviral activity against human cytomegalovirus Davis infected HEL cells assessed as reduction in virus plaque formation; assay type: functional, organism-based; details: Human betaherpesvirus 5, Davis

SMILES | Activity (Vero) | MIC (Coxsackievirus B4 [1]) [µg/mL] | MIC [2] [µg/mL] | MIC [3] [µg/mL] | CC50 [4] [µg/mL] | MIC (Human alphaherpesvirus 1 [5]) [µg/mL] | MIC (Sindbis virus) [µg/mL] | MIC [6] [µg/mL] | EC50 (Human alphaherpesvirus 3 [7]) [µg/mL] | CC50 [8] [µg/mL] | MIC (Human alphaherpesvirus 1 [9]) [µg/mL] | MCC [10] [µg/mL] | MIC (Human alphaherpesvirus 2 [11]) [µg/mL] | MIC (Human alphaherpesvirus 1 [12]) [µg/mL] | EC50 (Human betaherpesvirus 5 [13]) [µg/mL] | MCC [14] [µg/mL] | MIC (Coxsackievirus B4 [15]) [µg/mL] | MIC (Human respirovirus 3) [µg/mL] | Activity [16] [%] | IC50 [16] [µg/mL] | other results
CCNC(=S)Nc1ccc(OCc2n[nH]c(=S)n2CC)cc1 | 400 µg/mL | 48 (≈ 142 µM) | > 80 | > 80 | 94.2 (≈ 279 µM) | 240 (≈ 711 µM) | > 80 | > 400 | 58 (≈ 172 µM) | > 50 | > 400 | 400 | 240 (≈ 711 µM) | 240 (≈ 711 µM) | 49 (≈ 145 µM) | > 400 | > 80 | > 80 | 9.5 | > 88.3 | MIC (Human alphaherpesvirus 1 [17]): > 400 µg/mL; Activity [18]: 8%; IC50 [18]: > 91.1 µg/mL; Activity [19]: inactive; MIC [20]: > 80 µg/mL; MCC [21]: > 400 µg/mL; MIC [22]: > 400 µg/mL; EC50 (Human alphaherpesvirus 3 [23]): 64 µg/mL (≈ 190 µM); MIC (Human alphaherpesvirus 2 [24]): 240 µg/mL (≈ 711 µM); MIC (Punta Toro virus): > 80 µg/mL; EC50 (Human betaherpesvirus 5 [25]): 55 µg/mL (≈ 163 µM)
CCn1c(COc2ccc(NC(=S)Nc3ccccc3)cc2)n[nH]c1=S | >= 80 ug ml-1 | 48 (≈ 125 µM) | > 80 | 80 (≈ 208 µM) | 31.9 (≈ 82.8 µM) | > 80 | > 80 | > 80 | 34 (≈ 88.2 µM) | > 50 | > 80 | 400 | > 80 | > 80 | 41 (≈ 106 µM) | 400 | > 80 | > 80 | 26.5 | > 27.2 | MIC (Human alphaherpesvirus 1 [17]): > 80 µg/mL; Activity [18]: 25.5%; IC50 [18]: > 31.4 µg/mL; inhibition at 6.25 µg/mL [19]: 76%; MIC [20]: > 80 µg/mL; MCC [21]: 400 µg/mL; MIC [22]: > 80 µg/mL; EC50 (Human alphaherpesvirus 3 [23]): 29 µg/mL (≈ 75.2 µM); MIC (Human alphaherpesvirus 2 [24]): > 80 µg/mL; MIC (Punta Toro virus): > 80 µg/mL; EC50 (Human betaherpesvirus 5 [25]): 37 µg/mL (≈ 96 µM)
S=C(Nc1ccccc1)Nc1ccc(OCc2n[nH]c(=S)n2-c2ccccc2)cc1 | 80 µg/mL | > 16 | > 16 | > 16 | 44.1 (≈ 102 µM) | > 80 | > 16 | > 80 | 39 (≈ 90 µM) | > 50 | > 80 | 80 | > 80 | > 80 | > 20 | 400 | > 16 | > 16 | 5.5 | > 30.6 | MIC (Human alphaherpesvirus 1 [17]): > 80 µg/mL; Activity [18]: 4.5%; IC50 [18]: > 41.5 µg/mL; MIC [20]: > 16 µg/mL; MCC [21]: 400 µg/mL; MIC [22]: > 80 µg/mL; EC50 (Human alphaherpesvirus 3 [23]): 26 µg/mL (≈ 60 µM); MIC (Human alphaherpesvirus 2 [24]): > 80 µg/mL; MIC (Punta Toro virus): > 16 µg/mL; EC50 (Human betaherpesvirus 5 [25]): 37 µg/mL (≈ 85.3 µM)
C=CCn1c(COc2ccc(NC(=S)NC)cc2)n[nH]c1=S | 400 µg/mL | > 80 | > 80 | > 80 | 108 (≈ 323 µM) | > 400 | > 80 | > 400 | > 100 | > 50 | > 400 | 400 | > 400 | > 400 | > 100 | > 400 | > 80 | > 80 | 1 | > 101 | MIC (Human alphaherpesvirus 1 [17]): > 400 µg/mL; Activity [18]: 3.5%; IC50 [18]: > 110 µg/mL; MIC [20]: > 80 µg/mL; MCC [21]: > 400 µg/mL; MIC [22]: > 400 µg/mL; EC50 (Human alphaherpesvirus 3 [23]): > 100 µg/mL; MIC (Human alphaherpesvirus 2 [24]): > 400 µg/mL; MIC (Punta Toro virus): > 80 µg/mL; EC50 (Human betaherpesvirus 5 [25]): > 100 µg/mL
